The values below come from ChEMBL document CHEMBL1125866, “Aldophosphamide acetal diacetate and structural analogues: synthesis and cytotoxicity studies” (J Med Chem, 1991).

One series deals with carboxylate esterase. The experiment in a line: Half-life in […] at pH 7.4(37 degrees C) in the presence of pig Liver Carboxylate Esterase. The series is classed as ADME, Sus scrofa. The conditions noted are these: pig liver carboxylate esterase in phosphate buffer. The method, boiled down:
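Acetal at 100 μM in 0.05 M phosphate buffer, pH 7.4, at 37 °C with pig liver carboxylate esterase, 2 units per μmol substrate (1 unit hydrolyses 1.0 μmol ethyl butyrate/min at pH 8.0, 25 °C). Samples vortexed, centrifuged, supernatant analysed by C-18 HPLC, UV 220 nm. Half-life by least-squares regression, pseudo-first-order.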

In the next series the test system is L1210. The experiment in a line: Concentration required to reduce the viability of L1210 cells by 50% after 1-h incubation at 37 degrees C. It is filed as functional, cell-based. Particulars: Mus musculus, L1210, 1 h. A digest of the protocol:
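Exposed to at least seven drug concentrations (0.1–300 μM) for 1 h at 37 °C, washed, regrown drug-free 72 h. MTT reduction read at 570 nm. IC50 from concentration–viability plot, average of duplicates.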

A short description of series [1]: Half-life in […] Phosphate buffer at pH 7.4(37 degrees C). It is filed as ADME. A digest of the protocol:
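Acetal at 100 μM in 0.05 M phosphate buffer, pH 7.4, shaken at 37 °C without enzyme. Aliquots taken at intervals (typically 2–50 h) and parent drug measured by reverse-phase C-18 HPLC with UV detection at 220 nm. Half-life from linear least-squares regression of pseudo-first-order decay.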

In the case of `CC(=O)OC(CCOP(=O)(N(C)C)N(CCCl)CCCl)OC(C)=O` (configuration not stated), the half-life is 36 s with carboxylate esterase and 36 h in series [1]. In addition, the IC50 in the series with L1210 was > 245 µM.
In the same order, the values of `CCNP(=O)(OCCC(OC(C)=O)OC(C)=O)N(CCCl)CCCl` (configuration not stated) are 42 s, 40 h and 29 µM.
In turn, `CC(=O)OC(CCOP(N)(=O)N(CCCl)CCCl)OC(C)=O.O=S(=O)(O)CCS` (configuration not stated) had an IC50 in the series with L1210 of 0.9 µM.
On to `CCN(CC)P(=O)(OCCC(OC(C)=O)OC(C)=O)N(CCCl)CCCl` (configuration not stated), for which the half-life in the series on carboxylate esterase was 40 s; in series [1], 37 h. Also, in the series with L1210, the half-inhibitory concentration (IC50) was found to be 78 µM.
With `O=S(=O)(O)CCS` [MESNA], in the series with L1210, the IC50 was > 200 µM.
Still for that read-out and setting: as for `C=CC=O.O=S(=O)(O)CCS`, the figure is 168 µM; as for `O=P1(N(CCCl)CCCl)NC(OO)CCO1.O=S(=O)(O)CCS` (configuration not stated), 90 µM; as for `O=P1(N(CCCl)CCCl)NCCCO1` (configuration not stated) [CYCLOPHOSPHAMIDE ANHYDROUS], > 300 µM.
`O=P1(N(CCCl)CCCl)NC(OO)CCO1` (configuration not stated) [PERFOSFAMIDE]: in the series on L1210, the IC50 was determined as 90 µM.
On to `CC(=O)OC(CCOP(N)(=O)N(CCCl)CCCl)OC(C)=O` (configuration not stated), for which the half-life is 36 s in the series on carboxylate esterase and 38 h in series [1]. The compound also registered an IC50 in the series on L1210 of 0.9 µM.
As for `C=CC=O` [ACROLEIN], the IC50 in the series with L1210 is 48 µM. This lies in the double-digit micromolar range.
In the case of `CNP(=O)(OCCC(OC(C)=O)OC(C)=O)N(CCCl)CCCl` (configuration not stated), the half-life with carboxylate esterase was 42 s; in series [1] it was 42 h. This compound also yielded an IC50 in the series on L1210 of 38 µM.

A word on the half-life: it is the time needed for the level to fall by half in the phase considered. Broadly, the IC50 is the concentration needed to halve the response being measured. Read a low IC50 as greater potency in that assay.
